Activity calls are given as the source filed them. No cut-off for these calls is given here.
Key:
NALM-6 = experiment: Cytostatic activity against human NALM6 cells at 2 umol/L measured after 4 to 5 days using Burker counting chamber; assay type: functional, cell-based
In short: (§1)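 Cells were seeded at 2.5 × 10^5 cells/mL in DMSO-containing medium, with or without 2 μmol/L compound. Cells were counted daily in a Bürker chamber. PDL was calculated as log(Nf/N0)/log 2 over 6 days. Values are mean ± SD of three experiments, compared with DMSO controls.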

Jurkat [1] = experiment: Cytostatic activity against human Jurkat cells at 2 umol/L measured after 2 to 3 days using Burker counting chamber; assay type: functional, cell-based; in short: as §1
Jurkat [2] = experiment: Cytostatic activity against human Jurkat cells assessed as population doubling level at 2 umol/L after 6 days using Burker counting chamber (reference value: 3.25); assay type: functional; in short: as §1
[3] = Cytotoxicity against human PBMC assessed as reduction in viable cells measured after 24 hrs by Hoechst-33258 staining-based FACS analysis; assay type: toxicity, cell-based
In short: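 Human PBMC isolated on a Ficoll-Paque gradient, seeded at 1 × 10^5 cells/well in RPMI1640. Exposed 24 h to a compound concentration range; medium and DMSO negative controls. Cells stained with Hoechst 33258 and read by flow cytometry; live-cell percentage from Hoechst-negative singlets. EC50 by five-parameter nonlinear regression.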

## CCCCCC(=O)C1=C(O)C(=O)c2c(O)c(O)cc(O)c2C1=O
NALM-6
  Activity: Active
Jurkat [1]
  Activity: Active
Jurkat [2]
  Activity: 1.64
[3]
  EC50 at 24 h: 56.1 µM

— ChEMBL document CHEMBL3868590, “Quambalarine B, a Secondary Metabolite from Quambalaria cyanescens with Potential Anticancer Properties” (J Nat Prod, 2016)
